The subject of series [1] is Mus musculus. As to the kind of experiment: Anorexic effect in high fat diet-induced obese C57BL/6J mouse model assessed as reduction in cumulative food intake at 20 mg/kg, po pretreated for 30 mins followed by food addition measured after 4 hrs relative to control. On the set-up: scale not given: the % may be the effect or the level left. Format: functional. A digest of the protocol:
(§1)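 Mice starved 12 h (8:00 am to 8:00 pm) with water available, then housed singly. Compound given orally in 5% gum acacia in normal saline; vehicle group received the same. Cumulative food intake measured over 4 h of the night phase (9:00 pm to 1:00 am), starting 30 min after dosing. Antagonism arms: imitet 5 mg/kg i.p. 30 min before compound, or α-methyl-DL-histidine 20 mg/kg i.p. 2 h before.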

Series [2] can be described thus: Ratio of AUClast in C57BL/6J mouse serum assessed as 4-(2-Amino-8-methyl-5,6,7,8-tetrahydroquinazolin-4-yl)phenol level to AUClast in C57BL/6J mouse serum. It counts as ADME. The gist of the method:
(§2)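 Male C57BL/6J mice (6–8 weeks) were fasted 12–16 h, then given a single oral dose of 20 mg/kg as a 2.5 mg/mL suspension in 1% gum acacia/water (n=5 per time point). Serum and brain (homogenised 1:6 in PBS) were sampled up to 24 h. Parent and demethylated metabolite were measured by LC-MS/MS (range 0.25–200 ng/mL). AUC ran to the last observation.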

Series [3] is described as follows: Tmax in C57BL/6J mouse brain at 20 mg/kg, po by LC-MS/MS analysis. Format: ADME, organism-based. A digest of the protocol: (§3)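 Male C57BL/6J mice (6-8 weeks, 20 ± 5 g) fasted overnight (12-16 h) got a single 20 mg/kg oral dose as 2.5 mg/mL suspension in 1% w/v gum acacia; n=5 per time point. Serum and brain (PBS homogenate 1:6 w/v) sampled up to 24 h. Parent and demethylated metabolite quantified by LC-MS/MS after liquid-liquid extraction (C18, MRM, phenacetin internal standard; linear 0.25-200 ng/mL). Two-compartment open model fit.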

In series [4] the target is Free fatty acid receptor 1 (Homo sapiens) (UniProt O14842). The series can be described thus: Antagonist activity at GPR40 (unknown origin) expressed in HEK293 cells harboring luc2P/NFAT-RE plasmid at 10 uM after 6 to 8 hrs by luciferase reporter gene assay. It counts as cell-based. A digest of the protocol: (§4)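 NFAT-RE luciferase assay in HEK293T cells transiently co-transfected with luc2P/NFAT-RE plasmid and receptor plasmid. Cells plated in DMEM and incubated overnight at 37 °C, 5% CO₂. Compounds and reference ligands applied for 6-8 h. Luciferase read after adding Bright-Glo substrate (1 mg/ml final).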
Free fatty acid receptor 1 (Homo sapiens), sequence (O14842 whole entry): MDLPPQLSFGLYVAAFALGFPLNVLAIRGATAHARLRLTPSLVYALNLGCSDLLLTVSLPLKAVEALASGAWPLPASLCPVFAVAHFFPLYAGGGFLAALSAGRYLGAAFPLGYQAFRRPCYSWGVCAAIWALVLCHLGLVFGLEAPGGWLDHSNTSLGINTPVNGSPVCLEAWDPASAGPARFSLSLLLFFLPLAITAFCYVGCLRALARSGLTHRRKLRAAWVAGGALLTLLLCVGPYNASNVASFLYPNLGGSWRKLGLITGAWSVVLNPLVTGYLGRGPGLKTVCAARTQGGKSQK
On the technique in general: A reporter such as luciferase makes a cellular process visible.

The test system of series [5] is Mus musculus. As to the kind of experiment: Anti-obesity activity in high fat diet-induced obese C57BL/6J mouse model assessed as reduction in body fat mass at 10 mg/kg, po measured after 6 weeks relative to control by NMR-based magnetic resonance imaging analysis. Format: functional. The gist of the method: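 Male C57BL/6J mice on high-fat diet dosed orally for six weeks against a vehicle-treated high-fat diet group and a chow group. Body composition (fat mass, lean mass, % body fat) measured by EchoMRI live scanning. n=5-6. One-way ANOVA with Newman-Keuls test.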

For series [6], the system named is Mus musculus. As to the kind of experiment: Anti-obesity activity in high fat diet-induced obese C57BL/6J mouse model assessed as reduction in body weight at 10 to 20 mg/kg, po. Format: functional, organism-based. Conditions: TDE = time-dependent effect.
Series [7] can be described thus: AUClast in C57BL/6J mouse brain assessed as 4-(2-Amino-8-methyl-5,6,7,8-tetrahydroquinazolin-4-yl)phenol level at 20 mg/kg, po by LC-MS/MS analysis. Conditions: in vivo. On the set-up: dose 20 mg/kg, time 0 - last, route oral. Format: ADME, organism-based. The gist of the method: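 Male C57BL/6J mice, 6-8 weeks, 20 ± 5 g, fasted overnight (12-16 h), n = 5 per time point. Single 20 mg/kg oral dose given by feeding needle as a 2.5 mg/mL suspension in 1% w/v gum acacia and water. Serum and brain (homogenized 1:6 w/v in PBS) sampled up to 24 h. Liquid-liquid extraction, then LC-MS/MS in positive MRM mode with phenacetin as internal standard. Linear range 0.25-200 ng/mL. Non-compartmental and compartmental analysis.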

A short description of series [8]: Ratio of fCmax in C57BL/6J mouse brain to IC50 for recombinant human Gi-coupled H3 receptor expressed in HEK293T cells assessed as reduction in histamine-induced inhibition of forskolin-stimulated cAMP accumulation. Format: cell-based. A digest of the protocol:
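Fasted male C57BL/6J mice received a single oral dose of 20 mg/kg in gum acacia suspension. Brain Cmax came from LC-MS/MS of brain homogenate. Unbound brain fraction was measured by equilibrium dialysis of brain tissue homogenate. Unbound Cmax, converted to nM, was divided by the H3R antagonist IC50 from the GloSensor cAMP assay in transfected HEK293T cells.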
For orientation: Cyclic AMP is a second messenger, typically raised through Gs and lowered through Gi signalling.

Series [9] in a line: Toxicity in lean C57BL/6J mouse assessed as change in body fat mass at 10 to 20 mg/kg, po measured after 6 weeks. Format: organism-based. Conditions: in vivo, 1008 h.
Series [10] in a line: Tmax in C57BL/6J mouse serum assessed as 4-(2-Amino-8-methyl-5,6,7,8-tetrahydroquinazolin-4-yl)phenol level at 20 mg/kg, po by LC-MS/MS analysis. Format: ADME, organism-based. The settings on record: in vivo. A digest of the protocol:
as §3

For series [11], the system named is Mus musculus. The series can be described thus: Anorexic effect in 12 hrs fasted db/db-induced obese C57BL/6J mouse model assessed as reduction in cumulative food intake at 20 mg/kg, po pretreated for 30 mins followed by food addition measured after 4 hrs in presence of H3R agonist-imitet. Format: functional, organism-based. The gist of the method:
as §1

Series [12] can be described thus: Ratio of AUClast in C57BL/6J mouse brain assessed as 4-(2-Amino-8-methyl-5,6,7,8-tetrahydroquinazolin-4-yl)phenol level to AUClast in C57BL/6J mouse serum assessed as 4-(2-Amino-8-methyl-5,6,7,8-tetrahydroquinazolin-4-yl)phenol level. Format: ADME. The gist of the method:
as §2

A short description of series [13]: Cmax in C57BL/6J mouse serum assessed as 4-(2-Amino-8-methyl-5,6,7,8-tetrahydroquinazolin-4-yl)phenol level at 20 mg/kg, po by LC-MS/MS analysis. It counts as ADME, organism-based. On the set-up: dose 20 mg/kg, route oral. The settings on record: in vivo. A digest of the protocol: as §3
The target of series [14] is T1, Muscarinic acetylcholine receptor M5 (Homo sapiens) (UniProt P08912).
T1 sequence (whole entry): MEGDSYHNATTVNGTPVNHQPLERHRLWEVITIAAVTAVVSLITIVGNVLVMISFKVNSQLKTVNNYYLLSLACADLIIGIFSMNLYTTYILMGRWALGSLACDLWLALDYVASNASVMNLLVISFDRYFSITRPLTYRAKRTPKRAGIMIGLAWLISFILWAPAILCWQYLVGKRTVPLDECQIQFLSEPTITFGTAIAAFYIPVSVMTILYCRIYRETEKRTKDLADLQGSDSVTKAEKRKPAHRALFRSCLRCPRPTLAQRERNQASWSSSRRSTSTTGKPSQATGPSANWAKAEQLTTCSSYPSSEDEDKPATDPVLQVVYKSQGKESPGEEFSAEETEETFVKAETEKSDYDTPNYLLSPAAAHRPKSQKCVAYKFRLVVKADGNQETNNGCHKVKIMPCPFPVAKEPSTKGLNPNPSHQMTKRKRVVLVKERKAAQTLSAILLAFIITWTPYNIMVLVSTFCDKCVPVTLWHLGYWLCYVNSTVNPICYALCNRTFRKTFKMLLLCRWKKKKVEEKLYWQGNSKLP
As to the kind of experiment: Agonist activity at M5R (unknown origin) expressed in HEK293 cells harboring luc2P/NFAT-RE plasmid at 10 uM after 6 to 8 hrs by luciferase reporter gene assay. Format: cell-based. The gist of the method:
as §4

Active and inactive are the calls of the source. No cut-off for these calls is given here.

A word on the Tmax: it is the time from dosing to the highest level. Usually Cmax stands for the highest concentration seen after dosing. `COc1ccc(-c2nc(N)nc3c2CCCC3C)cc1` (racemic): the Activity in the series with Mus musculus [1] is 28%; with Mus musculus [6], “Tde”; in series [9] it was “Non-Toxic”. Moreover, the “Ratio AUC” value in series [2] is 85.8%; in series [12], 6.1%. Besides, the Tmax in series [3] was 30 min; in series [10] it was 15 min. Moreover, the inhibition result in series [4] was “inactive”. Also, the outcome in the series with Mus musculus [5] was Active. The AUClast in series [7] stood at 100.7 ng·h/mL. Moreover, the Ratio in [8] worked out at 8.3. Besides, the outcome (in the series with Mus musculus [11]; in series [14]) was inactive. Besides, the Cmax in series [13] amounted to 3333.3 ng/mL.

Source of the values: ChEMBL document CHEMBL4393678, “Novel Tetrahydroquinazolinamines as Selective Histamine 3 Receptor Antagonists for the Treatment of Obesity” (J Med Chem, 2019).
